Laboratory results taken from ChEMBL document CHEMBL1153135, “Reaction of naphthoquinones with substituted nitromethanes. Facile synthesis and antifungal activity of naphtho[2,3-d]isoxazole-4,9-diones” (2010).
≈ marks a conversion by molar mass, not a printed value.

Assays:
Assay type in all cases: functional
Candida albicans [1] = experiment: Antifungal activity against Candida albicans ATCC 90028 after 48 hrs; details: ATCC 90028, 48 h
Outline: (§1)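 Broth microdilution after modified CLSI M27-A in SG minimal medium (yeast nitrogen base without amino acids, 2% glucose). Compounds dissolved in DMSO (1 mg/mL), diluted 10-fold in SG, then 30 final concentrations from 97.5 to 0.0025 µg/mL. About 5 × 10³ cells/well, in triplicate. Incubated at 30 °C for 48 h, OD 655 nm read as % of DMSO control; MIC50 by probit analysis of mean values.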

Candida albicans [2] = experiment: Antifungal activity against Candida albicans PYCC 3436 after 48 hrs; details: PYCC 3436, 48 h; outline: as §1
Pichia kudriavzevii = experiment: Antifungal activity against Candida krusei PYCC 3341 after 48 hrs; details: PYCC 3341, 48 h; outline: as §1
Candida parapsilosis [3] = experiment: Antifungal activity against Candida parapsilosis ATCC 22019 after 48 hrs; details: Lodderomyces parapsilosis, ATCC 22019, 48 h; outline: as §1
Nakaseomyces glabratus = experiment: Antifungal activity against Candida glabrata PYCC 2418 after 48 hrs; details: PYCC 2418, 48 h; outline: as §1
Candida parapsilosis [4] = experiment: Antifungal activity against Candida parapsilosis PYCC 2545 after 48 hrs; details: Lodderomyces parapsilosis, PYCC 2545, 48 h; outline: as §1

MIC50 (Candida albicans [1]) [µM] | MIC50 (Candida albicans [2]) [µM] | MIC50 (Pichia kudriavzevii) [µM] | MIC50 (Candida parapsilosis [3]) [µM] | MIC50 (Nakaseomyces glabratus) [µM] | MIC50 (Candida parapsilosis [4]) [µM] | SMILES
202 (≈ 47.9 µg/mL) | 9.5 (≈ 2.25 µg/mL) | 3.9 (≈ 0.923 µg/mL) | 40.4 (≈ 9.56 µg/mL) | 3.8 (≈ 0.899 µg/mL) | 48.3 (≈ 11.4 µg/mL) | CCOC1=C(Cl)C(=O)c2ccccc2C1=O
11.5 (≈ 3.12 µg/mL) | 1.8 (≈ 0.488 µg/mL) | 2.3 (≈ 0.624 µg/mL) | 1.7 (≈ 0.461 µg/mL) | 0.6 (≈ 0.163 µg/mL) | 0.6 (≈ 0.163 µg/mL) | CCOC(=O)c1noc2c1C(=O)c1ccccc1C2=O
71.2 (≈ 21.6 µg/mL) | 1.6 (≈ 0.485 µg/mL) | 21.2 (≈ 6.43 µg/mL) | 3.3 (≈ 1 µg/mL) | 47.6 (≈ 14.4 µg/mL) | 13.2 (≈ 4 µg/mL) | O=C(c1ccccc1)c1noc2c1C(=O)c1ccccc1C2=O
12.2 (≈ 3.14 µg/mL) | 0.7 (≈ 0.18 µg/mL) | 2.4 (≈ 0.617 µg/mL) | 1.8 (≈ 0.463 µg/mL) | 2.6 (≈ 0.669 µg/mL) | 1.3 (≈ 0.334 µg/mL) | COC(=O)c1noc2c1C(=O)c1ccccc1C2=O
1.2 (≈ 1.11 µg/mL) | 0.5 (≈ 0.462 µg/mL) | 1 (≈ 0.924 µg/mL) | 0.5 (≈ 0.462 µg/mL) | 0.4 (≈ 0.37 µg/mL) | 0.5 (≈ 0.462 µg/mL) | C[C@@H]1[C@H](O)[C@@H](C)/C=C/C=C/C=C/C=C/C=C/C=C/C=C/[C@H](O[C@@H]2O[C@H](C)[C@@H](O)[C@H](N)[C@@H]2O)C[C@@H]2O[C@](O)(C[C@@H](O)C[C@@H](O)[C@H](O)CC[C@@H](O)C[C@@H](O)CC(=O)O[C@H]1C)C[C@H](O)[C@H]2C(=O)O [AMPHOTERICIN B]

The next lines start with the molecule.

SMILES | MIC50 (Candida albicans [1]) [µM] | MIC50 (Candida albicans [2]) [µM] | MIC50 (Pichia kudriavzevii) [µM] | MIC50 (Candida parapsilosis [3]) [µM] | MIC50 (Nakaseomyces glabratus) [µM] | MIC50 (Candida parapsilosis [4]) [µM]
COC1=C(Cl)C(=O)c2ccccc2C1=O | 73.9 (≈ 16.5 µg/mL) | 10.4 (≈ 2.32 µg/mL) | 4.6 (≈ 1.02 µg/mL) | 4.7 (≈ 1.05 µg/mL) | 16.7 (≈ 3.72 µg/mL) | 5.3 (≈ 1.18 µg/mL)
CCOC(=O)CC1=C(Br)C(=O)c2ccccc2C1=O | 4.5 (≈ 1.45 µg/mL) | 0.9 (≈ 0.291 µg/mL) |  | 3.2 (≈ 1.03 µg/mL) | 12 (≈ 3.88 µg/mL) | 1.1 (≈ 0.355 µg/mL)
O=C1c2ccccc2C(=O)c2c(S(=O)(=O)c3ccccc3)noc21 | 56.7 (≈ 19.2 µg/mL) | 2.5 (≈ 0.848 µg/mL) | 9.7 (≈ 3.29 µg/mL) | 6.1 (≈ 2.07 µg/mL) | 1.5 (≈ 0.509 µg/mL) | 1.6 (≈ 0.543 µg/mL)
